ChEMBL document CHEMBL1649328, “Assessment of pandemic and seasonal influenza A (H1N1) virus susceptibility to neuraminidase inhibitors in three enzyme activity inhibition assays” (Antimicrob Agents Chemother, 2010)

How the values were obtained:
Influenza A virus [1] = experiment: Antiviral activity against influenza A (A/Montana/02/2009 (H1N1)) virus harboring neuraminidase H275Y mutant after 30 mins by NA-star substrate based chemiluminescent assay; format: functional, organism-based
How it was run: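 Titrated virus in NA-Star buffer (26 mM MES, 4 mM CaCl2, pH 6.0) was preincubated with ten half-log inhibitor dilutions (0.03–1,000 nM final) for 30 min at 37°C, then with substrate for 30 min at room temperature. Accelerator solution was added and luminescence read for 0.1 s. IC50 came from a Vmax·[1−x/(K+x)] fit, mean of ≥3 experiments.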

Influenza A virus [2] = experiment: Antiviral activity against influenza A (A/Montana/02/2009 (H1N1)) virus harboring neuraminidase H275Y mutant after 30 mins by MUNANA substrate based fluorometric assay; format: functional, organism-based
How it was run: (§1)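 Fluorometric NA inhibition with MUNANA (100 μM final). Titrated virus in NA-Star buffer (26 mM MES, 4 mM CaCl2, pH 6.0) was preincubated with ten half-log inhibitor dilutions (0.03–1,000 nM final) for 30 min at 37°C, then with substrate for 30 min at 37°C. The reaction was stopped with 0.1 M glycine in 25% ethanol, pH 10.7, and 4-methylumbelliferone was read at ex 365/em 450 nm. IC50 came from a Vmax·[1−x/(K+x)] fit, mean of ≥3 experiments.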

Influenza A virus [3] = experiment: Antiviral activity against influenza A (A/Hong Kong/2369/2009 (H1N1)) virus harboring neuraminidase H275Y mutant after 30 mins by MUNANA substrate based fluorometric assay; format: functional, organism-based; how it was run: as §1
Influenza A virus [4] = experiment: Antiviral activity against influenza A (A/Montana/02/2009 (H1N1)) virus harboring neuraminidase H275Y mutant after 16 to 18 hrs by fetuin substrate based colorimetric assay; format: functional, organism-based
How it was run: (§2)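 Colorimetric NA inhibition with fetuin substrate. Virus was diluted in NA-Star buffer (26 mM MES, 4 mM CaCl2, pH 6.0) to give OD549 of 0.4–0.8 after 18 h. It was preincubated with ten half-log inhibitor dilutions (0.03–1,000 nM final) for 1 h at 37°C, then with fetuin (5.5 mg/ml final) for 16–18 h at 37°C. Released sialic acid was read at 549 nm after periodate/TBA reaction and butanol extraction. IC50 came from a Vmax·[1−x/(K+x)] fit, mean of ≥2 experiments.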

Influenza A virus [5] = experiment: Antiviral activity against influenza A (A/Hong Kong/2369/2009 (H1N1)) virus harboring neuraminidase H275Y mutant after 16 to 18 hrs by fetuin substrate based colorimetric assay; format: functional, organism-based; how it was run: as §2
Influenza A virus [6] = experiment: Ratio of IC50 for influenza A (A/Washington/29/2009 (H1N1)) virus harboring neuraminidase H275Y mutant to IC50 for influenza A (A/Washington/29/2009 (H1N1)) virus expressing wild type enzyme by MUNANA substrate based fluorometric assay; format: functional
How it was run: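 Fluorometric NA inhibition in MES/CaCl2 buffer, pH 6.0. Virus preincubated 30 min at 37°C with ten half-log inhibitor dilutions (0.03–1,000 nM final), then MUNANA (100 μM final) added for 30 min at 37°C. Stopped with 0.1 M glycine in 25% ethanol, pH 10.7. Read at ex 365/em 450 nm. IC50 curve-fitted, mean of ≥3 experiments. Ratio is variant IC50 over wild-type reference IC50.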

Influenza A virus [7] = experiment: Ratio of IC50 for influenza A (A/North Carolina/01/2009 (H1N1)) virus harboring neuraminidase H275Y mutant to IC50 for influenza A (A/Washington/29/2009 (H1N1)) virus expressing wild type enzyme by fetuin substrate based colorimetric assay; format: functional

In the case of `C/C=C\[C@@H]1C[C@H](C(=O)O)N[C@H]1[C@@H](NC(C)=O)[C@](C)(CCC)OC`, the IC50 (Influenza A virus [1]) is reported as 1 nM, the IC50 (Influenza A virus [2]) is reported as 2.6 nM and the IC50 (Influenza A virus [3]) is reported as 1.67 nM. For the same molecule, the IC50 (Influenza A virus [4]) was 1.89 nM, the IC50 (Influenza A virus [5]) was 3.56 nM and the “Ratio IC50” value (Influenza A virus [6]) was 3. The “Ratio IC50” value (Influenza A virus [7]) was 2.
For `CCC(CC)[C@H](NC(C)=O)[C@@H]1[C@H](O)[C@@H](C(=O)O)C[C@H]1NC(=N)N` [PERAMIVIR ANHYDROUS], the IC50 (Influenza A virus [1]) was 15 nM, the IC50 (Influenza A virus [2]) was 197 nM and the IC50 (Influenza A virus [3]) was 128 nM. For the same molecule, the IC50 (Influenza A virus [4]) was 83.4 nM, the IC50 (Influenza A virus [5]) was 162 nM and the “Ratio IC50” value (Influenza A virus [6]) was 751. The “Ratio IC50” value (Influenza A virus [7]) was 140.
